Measured values reported in ChEMBL document CHEMBL1140294 (J Med Chem, 2005).
pEC50: −log10 of the molar value.

Key:
Format in all cases: cell-based
[1] = target: T1, ATP-dependent translocase ABCB1 (Homo sapiens, UniProt P08183); experiment: Reversal of P-gp-mediated multidrug resistance in doxorubicin-resistant human K562 cells assessed as increase in nuclear pirarubicin concentration
[2] = target: T1, ATP-dependent translocase ABCB1; experiment: Reversal of P-gp-mediated multidrug resistance in doxorubicin-resistant human K562 cells assessed as drug concentration causing half-maximal increase in nuclear pirarubicin concentration; details: read-out: Activity
[3] = target: T1, ATP-dependent translocase ABCB1; experiment: Reversal of P-gp-mediated multidrug resistance in human K562 cells assessed as drug concentration causing 40% increase in nuclear pirarubicin concentration
Procedure, shortened: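 Doxorubicin-resistant K 562 cells in exponential phase. Pirarubicin uptake monitored by fluorescence at 590 nm (ex 480 nm) in HEPES buffer (pH 7.25) at 37 °C. The reported value, [I]0.5, is the modulator concentration giving a 40% increase in nuclear pirarubicin concentration (α = 0.4).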

T1 sequence (P08183 whole entry): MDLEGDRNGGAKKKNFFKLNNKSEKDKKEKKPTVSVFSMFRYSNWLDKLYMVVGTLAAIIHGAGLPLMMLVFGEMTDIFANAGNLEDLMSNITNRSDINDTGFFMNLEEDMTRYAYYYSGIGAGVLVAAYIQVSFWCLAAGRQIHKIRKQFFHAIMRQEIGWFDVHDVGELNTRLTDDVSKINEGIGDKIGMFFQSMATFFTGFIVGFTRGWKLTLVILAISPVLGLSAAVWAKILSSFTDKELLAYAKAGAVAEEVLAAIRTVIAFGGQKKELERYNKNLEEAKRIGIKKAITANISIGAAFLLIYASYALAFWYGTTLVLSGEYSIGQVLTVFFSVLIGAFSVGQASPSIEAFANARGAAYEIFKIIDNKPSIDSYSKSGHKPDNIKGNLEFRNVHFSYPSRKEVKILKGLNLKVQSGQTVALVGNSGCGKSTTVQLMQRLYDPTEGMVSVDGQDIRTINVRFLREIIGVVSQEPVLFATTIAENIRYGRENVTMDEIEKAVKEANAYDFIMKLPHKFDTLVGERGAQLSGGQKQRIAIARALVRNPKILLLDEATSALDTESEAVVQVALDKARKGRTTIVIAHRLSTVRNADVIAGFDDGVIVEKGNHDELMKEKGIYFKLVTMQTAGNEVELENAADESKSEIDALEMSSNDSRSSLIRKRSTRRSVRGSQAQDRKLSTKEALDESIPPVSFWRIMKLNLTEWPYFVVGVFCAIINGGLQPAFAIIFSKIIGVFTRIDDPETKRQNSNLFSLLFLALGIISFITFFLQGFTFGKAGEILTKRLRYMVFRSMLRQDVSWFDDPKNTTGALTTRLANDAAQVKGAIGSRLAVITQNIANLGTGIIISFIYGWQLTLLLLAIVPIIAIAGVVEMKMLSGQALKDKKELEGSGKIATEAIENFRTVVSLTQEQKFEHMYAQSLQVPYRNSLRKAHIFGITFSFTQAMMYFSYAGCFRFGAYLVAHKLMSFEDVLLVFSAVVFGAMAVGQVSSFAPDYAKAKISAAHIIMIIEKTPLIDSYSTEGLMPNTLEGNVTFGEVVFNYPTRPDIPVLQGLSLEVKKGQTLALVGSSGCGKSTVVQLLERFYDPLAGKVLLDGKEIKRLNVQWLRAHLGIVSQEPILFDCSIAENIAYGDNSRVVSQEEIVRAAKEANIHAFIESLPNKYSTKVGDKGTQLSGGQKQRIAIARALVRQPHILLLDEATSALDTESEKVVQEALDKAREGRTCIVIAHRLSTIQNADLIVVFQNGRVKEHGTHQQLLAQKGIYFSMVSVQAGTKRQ

Compound | Alpha max [1] | pEC50 [2] | Activity [3] [µM]
COc1cc(/C=C/C(=O)OCCCN(C)CCN(C)CCCOC(=O)c2cc(OC)c(OC)c(OC)c2)cc(OC)c1OC | 0.78 | 5.89 | 
CN(CCCOC(=O)c1c2ccccc2cc2ccccc12)CCN(C)CCCOC(=O)c1c2ccccc2cc2ccccc12 | 0.5 |  | 0.8
COc1cc(/C=C/C(=O)OCCCN(C)CCN(C)CCCOC(=O)/C=C/c2cc(OC)c(OC)c(OC)c2)cc(OC)c1OC | 0.8 | 5.59 | 
COc1ccc(C(C#N)(CCC(=O)OCCCN(C)CCN(C)CCCOC(=O)c2c3ccccc3cc3ccccc23)C(C)C)cc1OC (stereo unspecified) | 0.74 | 6.40 | 
COc1ccc(C(C#N)(CCC(=O)OCCCN2CCN(CCCOC(=O)c3c4ccccc4cc4ccccc34)CC2)C(C)C)cc1OC (stereo unspecified) | 0.65 | 6.21 | 
COc1cc(/C=C/C(=O)OCCN(C)CCOC(=O)C2c3ccccc3-c3ccccc32)cc(OC)c1OC | 0.7 | 6.10 | 
COc1cc(/C=C/C(=O)OCCCN(C)CCCOC(=O)c2cc(OC)c(OC)c(OC)c2)cc(OC)c1OC | 0.9 | 6.22 | 
COc1cc(/C=C/C(=O)OCCN(C)CCOC(=O)c2cc(OC)c(OC)c(OC)c2)cc(OC)c1OC | 0.86 | 5.51 | 
COc1cc(/C=C/C(=O)OCCCNCCCOC(=O)c2cc(OC)c(OC)c(OC)c2)cc(OC)c1OC | 1 | 6.30 | 
COc1cc(/C=C/C(=O)OCCN(C)CCOC(=O)c2ccccc2)cc(OC)c1OC | 0.86 | 5.43 | 
COc1ccc(C(C#N)(CCC(=O)OCCCNCCCOC(=O)c2c3ccccc3cc3ccccc23)C(C)C)cc1OC (stereo unspecified) | 0.9 | 5.68 | 
COc1cc(/C=C/C(=O)OCCN(C)CCOC(=O)c2ccc(OC)c(OC)c2OC)cc(OC)c1OC | 0.8 | 5.19 | 
COc1cc(/C=C/C(=O)OCCOCCN(C)CCOCCOC(=O)c2cc(OC)c(OC)c(OC)c2)cc(OC)c1OC | 0.9 | 5.38 | 
COc1cc(/C=C/C(=O)OCCOCCNCCOCCOC(=O)c2cc(OC)c(OC)c(OC)c2)cc(OC)c1OC | 1 | 5.15 | 
COc1cc(/C=C/C(=O)OCCCN(C)CCN(C)CCCOC(=O)C2c3ccccc3-c3ccccc32)cc(OC)c1OC | 0.64 | 6.24 | 
COc1cc(/C=C/C(=O)OCCCCCCN(C)CCCCCCOC(=O)c2cc(OC)c(OC)c(OC)c2)cc(OC)c1OC | 0.6 | 5.70 | 
COc1cc(/C=C/C(=O)OCCCCCCCN(C)CCCCCCCOC(=O)c2cc(OC)c(OC)c(OC)c2)cc(OC)c1OC | 0.55 | 6.00 | 
COc1cc(/C=C/C(=O)OCCCCCN(C)CCCCCOC(=O)c2cc(OC)c(OC)c(OC)c2)cc(OC)c1OC | 0.84 | 6.10 | 
O=C(OCCCN1CCN(CCCOC(=O)c2c3ccccc3cc3ccccc23)CC1)c1c2ccccc2cc2ccccc12 | 0.5 |  | 2.5
COc1cc(/C=C/C(=O)OCCCCCCN(C)CCCCCCOC(=O)c2c3ccccc3cc3ccccc23)cc(OC)c1OC | 0.68 | 6.21 | 
COc1cc(/C=C/C(=O)OCCN(C)CCOC(=O)c2c3ccccc3cc3ccccc23)cc(OC)c1OC | 0.84 | 6.00 | 

The remaining compounds from weak to strong by pEC50 [2], led by results:

Alpha max [1] | pEC50 [2] | Activity [3] [µM] | Compound
0.61 | 6.42 |  | COc1cc(/C=C/C(=O)OCCCN2CCN(CCCOC(=O)c3cc(OC)c(OC)c(OC)c3)CC2)cc(OC)c1OC
0.8 | 6.43 |  | COc1cc(/C=C/C(=O)OCCCN2CCN(CCCOC(=O)/C=C/c3cc(OC)c(OC)c(OC)c3)CC2)cc(OC)c1OC
0.7 | 6.64 |  | COc1cc(/C=C/C(=O)OCCCN2CCN(CCCOC(=O)C3c4ccccc4-c4ccccc43)CC2)cc(OC)c1OC
0.74 | 6.68 |  | COc1cc(/C=C/C(=O)OCCCNCCCOC(=O)c2c3ccccc3cc3ccccc23)cc(OC)c1OC
0.7 | 6.72 |  | COc1cc(/C=C/C(=O)OCCCN(C)CCN(C)CCCOC(=O)c2c3ccccc3cc3ccccc23)cc(OC)c1OC
0.78 | 6.74 |  | COc1cc(/C=C/C(=O)OCCCN(C)CCCOC(=O)c2c3ccccc3cc3ccccc23)cc(OC)c1OC
0.84 | 6.77 |  | COc1cc(/C=C/C(=O)OCCOCCN(C)CCOCCOC(=O)c2c3ccccc3cc3ccccc23)cc(OC)c1OC
0.9 | 6.80 |  | COc1cc(/C=C/C(=O)OCCCN2CCN(CCCOC(=O)c3c4ccccc4cc4ccccc34)CC2)cc(OC)c1OC
0.55 | 6.82 |  | COc1cc(/C=C/C(=O)OCCCCCCCN(C)CCCCCCCOC(=O)c2c3ccccc3cc3ccccc23)cc(OC)c1OC
0.83 | 6.96 |  | COc1cc(/C=C/C(=O)OCCCCCN(C)CCCCCOC(=O)C2c3ccccc3-c3ccccc32)cc(OC)c1OC
0.8 | 7.00 |  | COc1cc(/C=C/C(=O)OCCCCCN(C)CCCCCOC(=O)c2c3ccccc3cc3ccccc23)cc(OC)c1OC
0.7 | 7.30 |  | COc1ccc(C(C#N)(CCCN(C)c2c3ccccc3cc3ccccc23)C(C)C)cc1OC (stereo unspecified)
